Source: ChEMBL document CHEMBL5385902, “Synthesis of urea and thiourea derivatives of C20-epi-aminosalinomycin and their activity against Trypanosoma brucei” (Eur J Med Chem, 2023)
In brackets after ≈: the same amount, converted by molar mass. Activity calls are given as the source filed them. The calls are words filed in the database; no cut-off is given here.

Experiments:
[1] = Selectivity index, ratio of MIC for cytotoxicity against human HL60 cells to MIC for Trypanocidal activity against bloodstream form of Trypanosoma brucei 427-221a; format: toxicity, cell-based; details: read-out: Selectivity Index
Trypanosoma brucei [2] = test: Trypanocidal activity against bloodstream form of Trypanosoma brucei 427-221a assessed as inhibition of parasite growth incubated for 24 hrs and measured at 48 hrs following resazurin challenge by resazurin assay; format: functional; details: time 72 hrs
Method in brief: (§1)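 Bloodstream-form T. brucei 427-221a (1 × 10^4 mL^-1) or HL-60 cells (5 × 10^4 mL^-1) in Baltz medium with 16.7% heat-inactivated bovine serum, 0.9% DMSO, 10-fold dilutions 100 μM to 100 nM; 37 °C, 5% CO2, 24 h. Resazurin then added, 48 h more; absorbance 570 nm, reference 630 nm. GI50 by linear interpolation; mean and SD of three independent experiments.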

Trypanosoma brucei [3] = test: Trypanocidal activity against bloodstream form of Trypanosoma brucei 427-221a assessed as parasite killing incubated for 24 hrs by microscopic analysis; format: functional
Method in brief: (§2)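 Bloodstream-form T. brucei 427-221a seeded at 1 × 10^4 mL^-1 or HL-60 cells at 5 × 10^4 mL^-1 in Baltz medium with 16.7% heat-inactivated bovine serum, 0.9% DMSO, 10-fold dilutions 100 μM to 100 nM; 37 °C, 5% CO2. MIC, concentration killing all cells, determined microscopically. Possible values 100 μM down to […].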

[4] = Cytotoxicity against human HL-60 cells assessed as inhibition of cell growth incubated for 24 hrs and measured at 48 hrs following resazurin challenge by resazurin assay; format: toxicity, cell-based; method in brief: as §1
[5] = Cytotoxicity against human HL-60 cells assessed as cell killing incubated for 24 hrs by microscopic analysis; format: toxicity, cell-based; details: read-out: MIC; method in brief: as §2
[6] = Selectivity index, ratio of GI50 for cytotoxicity against human HL60 cells to GI50 for Trypanocidal activity against bloodstream form of Trypanosoma brucei 427-221a; format: toxicity, cell-based; details: read-out: RatioGI50
Method in brief: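 Ratio of HL-60 GI50 to T. brucei GI50. Both from the resazurin assay in Baltz medium with 16.7% heat-inactivated bovine serum and 0.9% DMSO, 10-fold dilutions 100 μM to 100 nM, 24 h then 48 h with resazurin. GI50 by linear interpolation, three independent experiments.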

Trypanosoma brucei [7] = test: Trypanocidal activity against bloodstream form of Trypanosoma brucei 427-221a assessed as increase in cell swelling activity at 100 uM measured every 10 min for 60 mins by light scattering method; format: functional, organism-based
Method in brief: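 Light-scattering cell-volume assay. 1 × 10^7 bloodstream-form T. brucei 427-221a in 200 μL Baltz medium with 100 μM compound and 0.9% DMSO; controls with DMSO only. Absorbance at 490 nm read every 10 min for 60 min; falling absorbance indicates cell swelling. Rate constant k of the absorbance decrease derived. Means of three independent experiments.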

[8] = Lipophilicity, log P of the compound; format: physicochemical; details: octanol/water

SMILES	selectivity ratio [1]	GI50 (Trypanosoma brucei [2]) [nM]	MIC (Trypanosoma brucei [3]) [µM]	GI50 at 72 h [4] [µM]	MCC at 24 h [5] [µM]	selectivity ratio [6]	Activity (Trypanosoma brucei [7])	logP [8]
CC[C@@H](C(=O)[C@@H](C)[C@@H](O)[C@H](C)[C@@H]1O[C@@H]([C@@H](CC)C(=O)O)CC[C@@H]1C)[C@H]1O[C@]2(C=C[C@H](NC(=O)NCCCl)[C@]3(CC[C@@](C)([C@H]4CC[C@](O)(CC)[C@H](C)O4)O3)O2)[C@H](C)C[C@@H]1C	10	3200	10 (≈ 8.56 µg/mL)	38.5	100	12	–	–
CC[C@@H](C(=O)[C@@H](C)[C@@H](O)[C@H](C)[C@@H]1O[C@@H]([C@@H](CC)C(=O)O)CC[C@@H]1C)[C@H]1O[C@]2(C=C[C@H](NC(=O)Nc3ccccc3)[C@]3(CC[C@@](C)([C@H]4CC[C@](O)(CC)[C@H](C)O4)O3)O2)[C@H](C)C[C@@H]1C	10	2900	10 (≈ 8.69 µg/mL)	44.9	100	15.5	–	–
CC[C@@H](C(=O)[C@@H](C)[C@@H](O)[C@H](C)[C@@H]1O[C@@H]([C@@H](CC)C(=O)O)CC[C@@H]1C)[C@H]1O[C@]2(C=C[C@@H](O)[C@]3(CC[C@@](C)([C@H]4CC[C@](O)(CC)[C@H](C)O4)O3)O2)[C@H](C)C[C@@H]1C [SALINOMYCIN]	100	270	1 (≈ 0.751 µg/mL)	20	100	74.1	Active	> 6.2
CCCNC(=O)N[C@H]1C=C[C@]2(O[C@H]([C@@H](CC)C(=O)[C@@H](C)[C@@H](O)[C@H](C)[C@@H]3O[C@@H]([C@@H](CC)C(=O)O)CC[C@@H]3C)[C@@H](C)C[C@H]2C)O[C@@]12CC[C@@](C)([C@H]1CC[C@](O)(CC)[C@H](C)O1)O2	10	2900	10 (≈ 8.35 µg/mL)	36.7	100	12.7	–	–
CCCCNC(=O)N[C@H]1C=C[C@]2(O[C@H]([C@@H](CC)C(=O)[C@@H](C)[C@@H](O)[C@H](C)[C@@H]3O[C@@H]([C@@H](CC)C(=O)O)CC[C@@H]3C)[C@@H](C)C[C@H]2C)O[C@@]12CC[C@@](C)([C@H]1CC[C@](O)(CC)[C@H](C)O1)O2	100	360	1 (≈ 0.849 µg/mL)	19.8	100	55	Active	–
C=CCNC(=O)N[C@H]1C=C[C@]2(O[C@H]([C@@H](CC)C(=O)[C@@H](C)[C@@H](O)[C@H](C)[C@@H]3O[C@@H]([C@@H](CC)C(=O)O)CC[C@@H]3C)[C@@H](C)C[C@H]2C)O[C@@]12CC[C@@](C)([C@H]1CC[C@](O)(CC)[C@H](C)O1)O2	10	3200	10 (≈ 8.33 µg/mL)	38.3	100	12	–	–
CC[n+]1c(-c2ccccc2)c2cc(N)ccc2c2ccc(N)cc21 [HOMIDIUM BROMIDE]	1	87	10	6.4	10	73.6	–	–
C=CCNC(=S)N[C@H]1C=C[C@]2(O[C@H]([C@@H](CC)C(=O)[C@@H](C)[C@@H](O)[C@H](C)[C@@H]3O[C@@H]([C@@H](CC)C(=O)O)CC[C@@H]3C)[C@@H](C)C[C@H]2C)O[C@@]12CC[C@@](C)([C@H]1CC[C@](O)(CC)[C@H](C)O1)O2	100	310	1 (≈ 0.849 µg/mL)	15.1	100	48.7	–	–
CC[C@@H](C(=O)[C@@H](C)[C@@H](O)[C@H](C)[C@@H]1O[C@@H]([C@@H](CC)C(=O)O)CC[C@@H]1C)[C@H]1O[C@]2(C=C[C@H](NC(=O)NCCCCl)[C@]3(CC[C@@](C)([C@H]4CC[C@](O)(CC)[C@H](C)O4)O3)O2)[C@H](C)C[C@@H]1C	10	2300	10 (≈ 8.7 µg/mL)	18.1	100	7.9	–	–
CCNC(=O)N[C@H]1C=C[C@]2(O[C@H]([C@@H](CC)C(=O)[C@@H](C)[C@@H](O)[C@H](C)[C@@H]3O[C@@H]([C@@H](CC)C(=O)O)CC[C@@H]3C)[C@@H](C)C[C@H]2C)O[C@@]12CC[C@@](C)([C@H]1CC[C@](O)(CC)[C@H](C)O1)O2	10	3200	10 (≈ 8.21 µg/mL)	42	100	13.1	–	–
CC[C@@H](C(=O)[C@@H](C)[C@@H](O)[C@H](C)[C@@H]1O[C@@H]([C@@H](CC)C(=O)O)CC[C@@H]1C)[C@H]1O[C@]2(C=C[C@H](NC(=O)NCc3ccccc3)[C@]3(CC[C@@](C)([C@H]4CC[C@](O)(CC)[C@H](C)O4)O3)O2)[C@H](C)C[C@@H]1C	10	1500	10 (≈ 8.83 µg/mL)	16.7	100	11.1	–	–
CCCCCCCCNC(=O)N[C@H]1C=C[C@]2(O[C@H]([C@@H](CC)C(=O)[C@@H](C)[C@@H](O)[C@H](C)[C@@H]3O[C@@H]([C@@H](CC)C(=O)O)CC[C@@H]3C)[C@@H](C)C[C@H]2C)O[C@@]12CC[C@@](C)([C@H]1CC[C@](O)(CC)[C@H](C)O1)O2	10	270	1 (≈ 0.905 µg/mL)	6.3	10	23.3	–	–
CC[C@@H](C(=O)[C@@H](C)[C@@H](O)[C@H](C)[C@@H]1O[C@@H]([C@@H](CC)C(=O)O)CC[C@@H]1C)[C@H]1O[C@]2(C=C[C@H](NC(=O)Nc3cccc4ccccc34)[C@]3(CC[C@@](C)([C@H]4CC[C@](O)(CC)[C@H](C)O4)O3)O2)[C@H](C)C[C@@H]1C	10	1900	10 (≈ 9.19 µg/mL)	13.5	100	7.1	–	–
CC[C@@H](C(=O)[C@@H](C)[C@@H](O)[C@H](C)[C@@H]1O[C@@H]([C@@H](CC)C(=O)O)CC[C@@H]1C)[C@H]1O[C@]2(C=C[C@H](NC(=S)Nc3ccccc3)[C@]3(CC[C@@](C)([C@H]4CC[C@](O)(CC)[C@H](C)O4)O3)O2)[C@H](C)C[C@@H]1C	10	220	1 (≈ 0.885 µg/mL)	8.9	10	40.5	Active	–
Cc1ccc(C(=O)Nc2ccc(S(=O)(=O)O)c3cc(S(=O)(=O)O)cc(S(=O)(=O)O)c23)cc1NC(=O)c1cccc(NC(=O)Nc2cccc(C(=O)Nc3cc(C(=O)Nc4ccc(S(=O)(=O)O)c5cc(S(=O)(=O)O)cc(S(=O)(=O)O)c45)ccc3C)c2)c1 [SURAMIN]	> 1000	39	0.1 (≈ 0.13 µg/mL)	> 100	> 100	> 2560	–	–
CCNC(=S)N[C@H]1C=C[C@]2(O[C@H]([C@@H](CC)C(=O)[C@@H](C)[C@@H](O)[C@H](C)[C@@H]3O[C@@H]([C@@H](CC)C(=O)O)CC[C@@H]3C)[C@@H](C)C[C@H]2C)O[C@@]12CC[C@@](C)([C@H]1CC[C@](O)(CC)[C@H](C)O1)O2	100	330	1 (≈ 0.837 µg/mL)	18.5	100	56.1	–	–
CC[C@@H](C(=O)[C@@H](C)[C@@H](O)[C@H](C)[C@@H]1O[C@@H]([C@@H](CC)C(=O)O)CC[C@@H]1C)[C@H]1O[C@]2(C=C[C@H](N)[C@]3(CC[C@@](C)([C@H]4CC[C@](O)(CC)[C@H](C)O4)O3)O2)[C@H](C)C[C@@H]1C	10	3300	10 (≈ 7.5 µg/mL)	83.2	100	25.2	inactive	–
CCCCNC(=S)N[C@H]1C=C[C@]2(O[C@H]([C@@H](CC)C(=O)[C@@H](C)[C@@H](O)[C@H](C)[C@@H]3O[C@@H]([C@@H](CC)C(=O)O)CC[C@@H]3C)[C@@H](C)C[C@H]2C)O[C@@]12CC[C@@](C)([C@H]1CC[C@](O)(CC)[C@H](C)O1)O2	10	180	1 (≈ 0.865 µg/mL)	8.4	10	46.7	Active	–
